In brackets after ≈: the same amount, converted by molar mass.
Key:
[1] = tested on: Acinetobacter baumannii; assay: Antibacterial activity against efflux pump lacking Acinetobacter baumannii assessed as inhibition of bacterial growth; type: functional, organism-based
[2] = tested on: Escherichia coli; assay: Antibacterial activity against efflux pump lacking Escherichia coli assessed as inhibition of bacterial growth; type: functional, organism-based
[3] = tested on: Acinetobacter baumannii; assay: Antibacterial activity against wild type Acinetobacter baumannii assessed as inhibition of bacterial growth; type: functional, organism-based
[4] = tested on: Acinetobacter baumannii; assay: Antibacterial activity against efflux pump lacking/recombinant OM pore producing Acinetobacter baumannii assessed as inhibition of bacterial growth; type: functional, organism-based
[5] = tested on: Escherichia coli; assay: Antibacterial activity against Escherichia coli SQ110 DTC G2032A incubated for 24 hrs by twofold serial dilution method; type: functional
How it was run: (§1)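 E. coli SQDTC (TolC-deficient, single rRNA operon) carrying LZD-resistant 23S rRNA substitutions. Compounds come from 10 mM DMSO stocks and are twofold serially diluted in 96-well plates.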

[6] = tested on: Escherichia coli; assay: Antibacterial activity against Escherichia coli SQ110 DTC C2610A incubated for 24 hrs by twofold serial dilution method; type: functional; how it was run: as §1
[7] = tested on: Escherichia coli; assay: Antibacterial activity against efflux pump lacking/recombinant OM pore producing Escherichia coli incubated for 24 hrs by twofold serial dilution method; type: functional
How it was run: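 E. coli efflux-knockout/hyperporinated strain grown in M9 medium with 50 mM MOPS (pH 7.2) and 0.2% xylose. OM pore induced with 0.1% arabinose. Compounds come from 10 mM DMSO stocks and are twofold serially diluted in 96-well plates.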

[8] = tested on: Escherichia coli; assay: Antibacterial activity against efflux pump lacking/recombinant OM pore producing Escherichia coli assessed as inhibition of bacterial growth; type: functional, organism-based
[9] = tested on: Escherichia coli; assay: Antibacterial activity against wild type Escherichia coli assessed as inhibition of bacterial growth; type: functional, organism-based
[10] = tested on: Escherichia coli; assay: Antibacterial activity against recombinant OM pore producing Escherichia coli assessed as inhibition of bacterial growth; type: functional, organism-based
[11] = tested on: Pseudomonas aeruginosa; assay: Antibacterial activity against efflux pump lacking/recombinant OM pore producing Pseudomonas aeruginosa assessed as inhibition of bacterial growth; type: functional, organism-based
[12] = tested on: Acinetobacter baumannii; assay: Antibacterial activity against efflux pump lacking/recombinant OM pore producing Acinetobacter baumannii incubated for 24 hrs by twofold serial dilution method; type: functional
How it was run: (§2)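 MICs by twofold serial dilution in 96-well plates from 10 mM DMSO stocks. Cultures grown in the indicated media; for E. coli, A. baumannii and P. aeruginosa, inducers were 0.1% arabinose, 1% arabinose and 0.1 mM IPTG respectively.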

[13] = tested on: Acinetobacter baumannii; assay: Antibacterial activity against recombinant OM pore producing Acinetobacter baumannii assessed as inhibition of bacterial growth; type: functional, organism-based
[14] = tested on: Pseudomonas aeruginosa; assay: Antibacterial activity against recombinant OM pore producing Pseudomonas aeruginosa assessed as inhibition of bacterial growth; type: functional, organism-based
[15] = tested on: Pseudomonas aeruginosa; assay: Antibacterial activity against efflux pump lacking/recombinant OM pore producing Pseudomonas aeruginosa incubated for 24 hrs by twofold serial dilution method; type: functional; how it was run: as §2
[16] = tested on: Pseudomonas aeruginosa; assay: Antibacterial activity against efflux pump lacking Pseudomonas aeruginosa assessed as inhibition of bacterial growth; type: functional, organism-based
[17] = tested on: Escherichia coli; assay: Antibacterial activity against Escherichia coli SQ110 DTC incubated for 24 hrs by twofold serial dilution method; type: functional; how it was run: as §2
[18] = tested on: Staphylococcus aureus; assay: Antibacterial activity against Staphylococcus aureus ATCC 25923 incubated for 24 hrs by twofold serial dilution method; type: functional; how it was run: as §2
[19] = tested on: Pseudomonas aeruginosa; assay: Antibacterial activity against wild type Pseudomonas aeruginosa assessed as inhibition of bacterial growth; type: functional, organism-based
[20] = tested on: Escherichia coli; assay: Antibacterial activity against Escherichia coli SQ110 incubated for 24 hrs by twofold serial dilution method; type: functional; how it was run: as §2

Row | SMILES | IC50 [1] | IC50 [2] | IC50 [3] | IC50 [4] | MIC [5] | MIC [6] | MIC [7] | IC50 [8] | IC50 [9] | IC50 [10] | IC50 [11] | MIC [12] | IC50 [13] | IC50 [14] | MIC [15] | IC50 [16] | MIC [17] | MIC [18] | IC50 [19] | MIC [20]
1 | C[n+]1cccc(-c2ccc(-c3ccc(N4C[C@H](CO)OC4=O)cc3F)cc2)c1 | 29.7 µM | 1.2 µM | > 100 µM | 12.6 µM | 50 µM | 25 µM | 25 µM | 2.1 µM | 98.4 µM | 7.8 µM | 18.1 µM | 25 µM | 13.9 µM | 28.1 µM | 25 µM | 29.7 µM | 12.5 µM | 12.5 µM | > 100 µM | > 100 µM
2 | C[n+]1ccc(-c2ccc(N3C[C@H](CO)OC3=O)cc2F)cc1 | 23.3 µM | 10 µM | 59.4 µM | 13.8 µM | > 100 µM | 100 µM | > 100 µM | 11 µM | 13.5 µM | 12.3 µM | 9.4 µM | > 100 µM | 13.8 µM | 59.7 µM | > 100 µM | 48.8 µM | 50 µM | > 100 µM | > 100 µM | 100 µM
3 | O=C1O[C@@H](CO)CN1c1ccc(-c2ccc(OC(F)(F)F)cc2)c(F)c1 | 16.3 µM | 17.2 µM | > 100 µM | 6.4 µM | > 100 µM | > 100 µM | > 100 µM | 18.8 µM | > 100 µM | 76.9 µM | 3.1 µM | 25 µM | 25.6 µM | > 100 µM | > 100 µM | 18.6 µM | 100 µM (≈ 37.1 µg/mL) | 6.25 µM (≈ 2.32 µg/mL) | > 100 µM | > 100 µM
4 | O=C1O[C@@H](CO)CN1c1ccc(-c2ccc(CO)cc2)c(F)c1 | 4.4 µM | 3.9 µM | 45.3 µM | 4.6 µM | 50 µM (≈ 15.9 µg/mL) | 25 µM (≈ 7.93 µg/mL) | 25 µM | 3.7 µM | 67.9 µM | 17.6 µM | 5.5 µM | 12.5 µM | 5.7 µM | > 100 µM | 6.25 µM | 5.3 µM | 12.5 µM (≈ 3.97 µg/mL) | 1.56 µM (≈ 0.495 µg/mL) | > 100 µM | > 100 µM
5 | Nc1ncc(-c2ccc(N3C[C@H](CO)OC3=O)cc2F)cn1 | 53 µM | 5.9 µM | > 100 µM | 53 µM | 100 µM (≈ 30.4 µg/mL) | 50 µM (≈ 15.2 µg/mL) | > 100 µM | 1.5 µM | > 100 µM | 2 µM | 33 µM | 50 µM | > 100 µM | > 100 µM | 12.5 µM | > 100 µM | 25 µM (≈ 7.61 µg/mL) | 6.25 µM (≈ 1.9 µg/mL) | > 100 µM | > 100 µM
6 | O=C1O[C@@H](CO)CN1c1ccc(-c2ccc(O)cc2)c(F)c1 | 8.4 µM | 2 µM | > 100 µM | 7.3 µM |  |  |  | 2.3 µM | > 100 µM | 22.1 µM | 5.8 µM |  | 12.9 µM | 27.7 µM |  | 8.4 µM |  |  | > 100 µM | 
7 | CNC(=O)NCC#Cc1ccc(N2C[C@H](CO)OC2=O)cc1F | > 100 µM | > 100 µM | > 100 µM | > 100 µM |  |  |  | 11.2 µM | > 100 µM | > 100 µM | > 100 µM |  | > 100 µM | > 100 µM |  | > 100 µM |  |  | > 100 µM | 
8 | O=C1O[C@@H](CO)CN1c1ccc(-c2ccccc2OC(F)(F)F)c(F)c1 | 33.2 µM | 9.3 µM | > 100 µM | 24.8 µM |  |  |  | 21.9 µM | 42.6 µM | 46.3 µM | 29.9 µM |  | 59.1 µM | > 100 µM |  | 75.6 µM |  |  | > 100 µM | 
9 | CC(C(=O)NCC#Cc1ccc(N2C[C@H](CO)OC2=O)cc1F)N1CCN(C(=O)OC(C)(C)C)CC1 (stereo not given in full) | > 100 µM | 50.9 µM | > 100 µM | > 100 µM |  |  |  | 62.6 µM | > 100 µM | > 100 µM | > 100 µM |  | > 100 µM | > 100 µM |  | > 100 µM |  |  | > 100 µM | 
10 | O=C1O[C@@H](CO)CN1c1ccc(C#Cc2cc(Cl)cc(Cl)c2)c(F)c1 | > 100 µM | 26.1 µM | > 100 µM | > 100 µM |  |  |  | 3.6 µM | 74.8 µM | 12.8 µM | 16.2 µM |  | > 100 µM | > 100 µM |  | 64.9 µM |  |  | > 100 µM | 

Reference: ChEMBL document CHEMBL5104202, “Structure-Uptake Relationship Studies of Oxazolidinones in Gram-Negative ESKAPE Pathogens” (J Med Chem, 2022)
